# Source: ChEMBL document CHEMBL2346604, “Synthesis of nordihydroguaiaretic acid derivatives and their bioactivities on S. pombe and K562 cell lines” (Eur J Med Chem, 2013)
# The source made the active and inactive calls. No cut-off for these calls is given here.
# Assays:
# K562 [1] = assay: Inhibition of growth metabolism of human K562 cells assessed as growth rate constant at 4 mg/L at 37 degC by TAM air microcalorimetry; format: functional
# Outline: (§1)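 K562 cells in supplemented RPMI 1640 (10% FBS) seeded at 1×10⁶ cells/mL with compound at graded concentrations. Heat flow recorded in real time in an eight-channel isothermal microcalorimeter (TAM Air). Rate constant k derived from thermogenic growth curves. Inhibition ratio I = (k0 − kc)/k0 × 100% relative to untreated cells, and IC50 is the concentration at I = 50%. Mean ± S.D., n = 3.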
# K562 [2] = assay: Induction of late apoptosis in human K562 cells assessed as cell membrane structural changes, smaller nuclear size, chromatin assembly under nuclear envelope, clear nuclear membrane structure, lipid droplets in cytoplasm, protruded cell surface with red nucleus at 4 to 6 mg/L after 12 to 24 hrs by propidium iodide staining based fluorescence microscopy; format: functional
# Outline: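 K562 groups at 0, 4.0 and 6.0 mg/L were held 12, 18 or 24 h at 37 °C in 5% CO2. Cells (1 mL) were collected, washed three times in PBS, stained with propidium iodide for 5 min in the dark and washed. Morphology of membrane, nucleus, chromatin and cytoplasm was scored against untreated controls.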
# [3] = test system: Schizosaccharomyces pombe; assay: Inhibition of growth metabolism of Schizosaccharomyces pombe ACCC 20047 assessed as growth rate constant at 240 mg/L at 32 degC by TAM air microcalorimetry; format: functional
# Outline: (§2)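 Cells seeded at 1×10⁶ cells/mL with compound at a range of concentrations. Heat output recorded continuously in a TAM Air isothermal microcalorimeter. Growth rate constant k taken from power-time curves. I = (k0 − kc)/k0 × 100%, and IC50 is the concentration giving I = 50%. n = 3.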
# [4] = test system: Schizosaccharomyces pombe; assay: Inhibition of growth metabolism of Schizosaccharomyces pombe ACCC 20047 assessed as growth rate constant at 320 mg/L at 32 degC by TAM air microcalorimetry; format: functional; outline: as §2
# K562 [5] = assay: Inhibitive ratio of growth metabolism of human K562 cells at 4 mg/L at 37 degC by TAM air microcalorimetry (reference value: 0%); format: functional; outline: as §1
# K562 [6] = assay: Inhibitive ratio of growth metabolism of human K562 cells at 2 mg/L at 37 degC by TAM air microcalorimetry (reference value: 0%); format: functional; outline: as §1
# K562 [7] = assay: Induction of apoptosis in human K562 cells assessed as mitochondrial transmembrane potential at 6 mg/L after 12 hrs by Rh123 staining based fluorescence spectrophotometer analysis (reference value: 668.2 +/-0.8%); format: functional
# [8] = test system: Schizosaccharomyces pombe; assay: Inhibition of growth metabolism of Schizosaccharomyces pombe ACCC 20047 assessed as growth rate constant at 20 mg/L at 32 degC by TAM air microcalorimetry; format: functional; outline: as §2
# K562 [9] = assay: Induction of apoptosis in human K562 cells assessed as mitochondrial transmembrane potential at 4 mg/L after 18 hrs by Rh123 staining based fluorescence spectrophotometer analysis (reference value: 788.8 +/-1.0%); format: functional
# [10] = test system: Schizosaccharomyces pombe; assay: Inhibition of growth metabolism of Schizosaccharomyces pombe ACCC 20047 assessed as growth rate constant at 380 mg/L at 32 degC by TAM air microcalorimetry; format: functional; outline: as §2
# K562 [11] = assay: Inhibition of growth metabolism of human K562 cells assessed as growth rate constant at 2 mg/L at 37 degC by TAM air microcalorimetry; format: functional; outline: as §1
# [12] = test system: Schizosaccharomyces pombe; assay: Inhibition of growth metabolism of Schizosaccharomyces pombe ACCC 20047 at 32 degC by TAM air microcalorimetry; format: functional, organism-based; outline: as §2
# [13] = test system: Schizosaccharomyces pombe; assay: Inhibitive ratio of growth metabolism of Schizosaccharomyces pombe ACCC 20047 at 320 mg/L at 32 degC by TAM air microcalorimetry (reference value: 0%); format: functional; outline: as §2
# [14] = test system: Schizosaccharomyces pombe; assay: Inhibitive ratio of growth metabolism of Schizosaccharomyces pombe ACCC 20047 at 160 mg/L at 32 degC by TAM air microcalorimetry (reference value: 0%); format: functional; outline: as §2
# K562 [15] = assay: Inhibition of growth metabolism of human K562 cells assessed as growth rate constant at 3 mg/L at 37 degC by TAM air microcalorimetry; format: functional; outline: as §1
# K562 [16] = assay: Induction of apoptosis in human K562 cells assessed as mitochondrial transmembrane potential at 6 mg/L after 24 hrs by Rh123 staining based fluorescence spectrophotometer analysis (reference value: 277.9 +/-1.4%)
# [17] = test system: Schizosaccharomyces pombe; assay: Inhibitive ratio of growth metabolism of Schizosaccharomyces pombe ACCC 20047 at 80 mg/L at 32 degC by TAM air microcalorimetry (reference value: 0%); format: functional; outline: as §2
# K562 [18] = assay: Inhibition of growth metabolism of human K562 cells assessed as growth rate constant at 5 mg/L at 37 degC by TAM air microcalorimetry; format: functional; outline: as §1
# K562 [19] = assay: Inhibition of growth metabolism of human K562 cells assessed as growth rate constant at 6 mg/L at 37 degC by TAM air microcalorimetry; format: functional; outline: as §1
# [20] = test system: Schizosaccharomyces pombe; assay: Inhibitive ratio of growth metabolism of Schizosaccharomyces pombe ACCC 20047 at 240 mg/L at 32 degC by TAM air microcalorimetry (reference value: 0%); format: functional; outline: as §2
# [21] = test system: Schizosaccharomyces pombe; assay: Inhibitive ratio of growth metabolism of Schizosaccharomyces pombe ACCC 20047 at 380 mg/L at 32 degC by TAM air microcalorimetry (reference value: 0%); format: functional; outline: as §2
# K562 [22] = assay: Inhibitive ratio of growth metabolism of human K562 cells at 3 mg/L at 37 degC by TAM air microcalorimetry (reference value: 0%); format: functional; outline: as §1
# K562 [23] = assay: Induction of apoptosis in human K562 cells assessed as mitochondrial transmembrane potential at 4 mg/L after 24 hrs by Rh123 staining based fluorescence spectrophotometer analysis (reference value: 277.9 +/-1.4%); format: functional
# [24] = test system: Schizosaccharomyces pombe; assay: Inhibition of growth metabolism of Schizosaccharomyces pombe ACCC 20047 assessed as growth rate constant at 40 mg/L at 32 degC by TAM air microcalorimetry; format: functional; outline: as §2
# [25] = test system: Schizosaccharomyces pombe; assay: Inhibition of growth metabolism of Schizosaccharomyces pombe ACCC 20047 assessed as growth rate constant at 160 mg/L at 32 degC by TAM air microcalorimetry; format: functional; outline: as §2
# K562 [26] = assay: Inhibition of growth metabolism of human K562 cells at 37 degC by TAM air microcalorimetry; format: functional, cell-based; outline: as §1
# K562 [27] = assay: Inhibition of growth metabolism of human K562 cells assessed as growth rate constant at 8 mg/L at 37 degC by TAM air microcalorimetry; format: functional; outline: as §1
# K562 [28] = assay: Inhibitive ratio of growth metabolism of human K562 cells at 6 mg/L at 37 degC by TAM air microcalorimetry (reference value: 0%); format: functional; outline: as §1
# K562 [29] = assay: Induction of apoptosis in human K562 cells assessed as mitochondrial transmembrane potential at 4 mg/L after 12 hrs by Rh123 staining based fluorescence spectrophotometer analysis (reference value: 668.2 +/-0.8%); format: functional
# K562 [30] = assay: Inhibitive ratio of growth metabolism of human K562 cells at 8 mg/L at 37 degC by TAM air microcalorimetry (reference value: 0%); format: functional; outline: as §1
# [31] = test system: Schizosaccharomyces pombe; assay: Inhibitive ratio of growth metabolism of Schizosaccharomyces pombe ACCC 20047 at 40 mg/L at 32 degC by TAM air microcalorimetry (reference value: 0%); format: functional; outline: as §2
# K562 [32] = assay: Induction of apoptosis in human K562 cells assessed as mitochondrial transmembrane potential at 6 mg/L after 18 hrs by Rh123 staining based fluorescence spectrophotometer analysis (reference value: 788.8 +/-1.0%); format: functional
# [33] = test system: Schizosaccharomyces pombe; assay: Inhibitive ratio of growth metabolism of Schizosaccharomyces pombe ACCC 20047 at 20 mg/L at 32 degC by TAM air microcalorimetry (reference value: 0%); format: functional; outline: as §2
# K562 [34] = assay: Inhibitive ratio of growth metabolism of human K562 cells at 5 mg/L at 37 degC by TAM air microcalorimetry (reference value: 0%); format: functional; outline: as §1
# [35] = test system: Schizosaccharomyces pombe; assay: Inhibition of growth metabolism of Schizosaccharomyces pombe ACCC 20047 assessed as growth rate constant at 80 mg/L at 32 degC by TAM air microcalorimetry; format: functional; outline: as §2
structure (smiles),measurement,setting,value
COc1ccc(C[C@@H](C)[C@@H](C)Cc2ccc(OC)c(OC)c2)cc1OC [TERAMEPROCOL],Activity,K562 [1],3.9762 ×10⁻⁴ /min
same,Activity,K562 [2],Active
same,Activity,[3],0.00322 min⁻¹
same,Activity,[4],0.00245 min⁻¹
same,inhibition at 4 µg/mL,K562 [5],5.06%
same,inhibition at 2 µg/mL,K562 [6],-12.8%
same,Activity,K562 [7],477.8%
same,Activity,[8],0.00401 min⁻¹
same,Activity,K562 [9],615.3%
same,Activity,[10],0.00143 min⁻¹
same,Activity,K562 [11],4.7239 ×10⁻⁴ /min
same,IC50,[12],330 µg/mL
same,inhibition at 320 µg/mL,[13],44.7%
same,inhibition at 160 µg/mL,[14],11.5%
same,Activity,K562 [15],4.4342 ×10⁻⁴ /min
same,Activity,K562 [16],170.7%
same,inhibition at 80 µg/mL,[17],4.06%
same,Activity,K562 [18],2.7992 ×10⁻⁴ /min
same,Activity,K562 [19],1.9712 ×10⁻⁴ /min
same,inhibition at 240 µg/mL,[20],27.3%
same,inhibition at 380 µg/mL,[21],67.7%
same,inhibition at 3 µg/mL,K562 [22],-5.88%
same,Activity,K562 [23],168%
same,Activity,[24],0.00407 min⁻¹
same,Activity,[25],0.00392 min⁻¹
same,IC50,K562 [26],5.87 µg/mL
same,Activity,K562 [27],8.5275 ×10⁻⁵ /min
same,inhibition at 6 µg/mL,K562 [28],52.9%
same,Activity,K562 [29],597.2%
same,inhibition at 8 µg/mL,K562 [30],79.6%
same,inhibition at 40 µg/mL,[31],8.13%
same,Activity,K562 [32],331.5%
same,inhibition at 20 µg/mL,[33],9.48%
same,inhibition at 5 µg/mL,K562 [34],33.2%
same,Activity,[35],0.00425 min⁻¹
